Measured values reported in article PMC3148415 (Molecular pharmaceutics, 2011).

System: U87MG human glioma xenografts
Assay: Biodistribution in athymic nude mice bearing U87MG human glioma xenografts
Type: in vivo
Conditions: 4 h p.i., tail vein injection
Summary of the method: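 Female athymic nu/nu mice carried U87MG xenografts (5 × 10^6 cells s.c. in both upper shoulder flanks) and were used 4 weeks after inoculation. HPLC-purified 64Cu tracer in saline (~30 μCi/mL, 0.20 μm filtered) was given at ~3 μCi by tail vein. Five mice per time point (0.5, 1, 2, 4, 24 h p.i.) were killed by pentobarbital overdose. Heart blood and organs were weighed and γ-counted, giving %ID/g and %ID/organ.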

[Cl][64Cu][Cl] [^64CuCl2] showed a tumor uptake of 1.8 %ID/g.
